# Reference: the M2OR odorant receptor database
# Target: T1, OR2W1 (Homo sapiens) (UniProt Q9Y3N9)
# T1 sequence (whole entry): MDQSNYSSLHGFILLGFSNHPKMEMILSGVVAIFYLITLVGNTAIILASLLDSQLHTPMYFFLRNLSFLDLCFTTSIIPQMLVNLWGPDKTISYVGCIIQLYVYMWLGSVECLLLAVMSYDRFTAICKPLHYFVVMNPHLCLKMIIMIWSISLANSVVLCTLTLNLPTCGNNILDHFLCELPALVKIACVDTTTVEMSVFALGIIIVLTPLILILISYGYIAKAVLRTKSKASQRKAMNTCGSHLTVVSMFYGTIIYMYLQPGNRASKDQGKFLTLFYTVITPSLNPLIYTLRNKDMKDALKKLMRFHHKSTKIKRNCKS
# Details: stereoisomer not certain
# Method in brief: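 Transient luciferase assays in mammalian cell lines were common, though methods varied by source. The values come from published papers and their supplementary material, with extra details from the original authors when needed. Responsive refers to a measured signal the original authors judged statistically different from baseline, and non-responsive (inactive) to the remainder.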
# 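Further: active if original authors judged signal statistically different from baseline.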
row,SMILES,odorant receptor agonist call
1,CCCCCC1CCCC(=O)O1 (stereo unspecified),inactive
2,CCOC(C)=O,inactive
3,CC(C)=CCCC(C)CCO (stereo unspecified),active
4,CCCCCO,inactive
5,CCCCCCCO,active
6,CC=CC(=O)C(C)CC (stereo unspecified),inactive
7,COc1cc(C(=O)O)ccc1O,inactive
8,CCCCCC(=O)CC(C)=O,active
9,CC(C)CC=O,inactive
10,CSCCCO,inactive
11,CCCCCCCCCCO,active
12,CC(=O)OCC=C(C)C,active
13,CCC(C(=O)O)c1ccccc1 (stereo unspecified),inactive
14,c1ccccc1,inactive
15,CSCSC,inactive
16,CCCc1ccc(O)c(OC)c1,inactive
17,CCCCOC=O,active
18,CCOC(C)OCC,inactive

row,SMILES,odorant receptor agonist call
1,CCCCCC=O,inactive
2,CCCCC(=O)CC(C)=O,active
3,CC(=O)c1ccccc1N,inactive
4,CCCC(O)CC(=O)OCC (stereo unspecified),inactive
5,CCC(S)C(C)=O (stereo unspecified),inactive
6,CCC(=O)C(C)=O,inactive
7,Cc1cccc(O)c1,inactive
8,CC(C)=CC1CC(C)CCO1 (stereo unspecified),inactive
9,CCCCCCCCC(=O)O,active
10,CCCC=CC=O,inactive
11,O=C1CCOc2ccccc21,active
12,CCc1ncc(C)nc1CC,inactive
13,CCC=CCC=O,inactive
14,Cc1c[nH]c2ccccc12,inactive
15,CCCCCCCCCC(=O)[O-].[H+],inactive
16,CCC(=O)C(=O)CC,active
17,COC(=O)C(C)C,inactive
18,CCC(C)CCC(=O)[O-] (stereo unspecified),active
